RBBP9 inhibitor = human RBBP9 hydrolase inhibition; O75884; recombinant RBBP9, FP-Rh probe fluorescence polarization; inhibition, % at 7.94 µM; 0.2% of 220,000 active; AID 1515;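 active = inhibition above the campaign mean of all tested compounds plus 3 SD, cut at about 14% in these data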;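 note: plate controls were DMSO wells with RBBP9 for no effect and wells lacking RBBP9 protein for full effect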
Target sequence (O75884 whole entry, looked up): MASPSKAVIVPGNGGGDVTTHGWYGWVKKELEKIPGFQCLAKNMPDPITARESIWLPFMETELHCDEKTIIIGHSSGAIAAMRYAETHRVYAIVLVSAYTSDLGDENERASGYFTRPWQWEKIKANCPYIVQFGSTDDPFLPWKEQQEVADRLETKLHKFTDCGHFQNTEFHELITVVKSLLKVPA
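System: RBBP9 protein / Buffer or medium: Tris/NaCl buffer pH 8.0 with 0.1% Pluronic / Probe or stimulus: Serine-hydrolase probe FP-Rh, 375 nM pre-mixing / Dosing: 7.94 µM single dose, 0.794% DMSO / Times: enzyme-compound preincubation 30 min, then probe labeling 45 min, 25 °C / Technique: fluorescence polarization (mP), excitation 525 nm, emission 598 nm / Replication: singlicate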
PME-1 primary = blocks human protein phosphatase methylesterase 1. Q9Y570. recombinant PME-1, FP-Rh probe fluorescence polarization. inhibition, % at 5.9 µM. 0.53% of 320,000 active. AID 2130;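 active = inhibition above the campaign mean of all compounds plus 3 SD, cut at about 26% in these data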;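 note: competitive labeling of PME-1 active site by serine hydrolase directed probe; 0% = PME-1 with DMSO and 100% = wells lacking PME-1 enzyme; inhibitors block probe labeling so polarization falls and inhibition rises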
LYPLA2 inh = counter-screen for PME1 inhibitors: inhibitors of human LYPLA2; 0.38% of 320,000 active; recombinant LYPLA2, FP-Rh probe fluorescence polarization; inhibition, % at 5.9 µM;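 active = inhibition above the screen-wide mean plus 3 SD, limit set per campaign, cut at about 26% in these data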;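 note: 0% = LYPLA2 with DMSO and 100% = wells lacking LYPLA2 enzyme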
Target sequence (O95372 whole entry, looked up): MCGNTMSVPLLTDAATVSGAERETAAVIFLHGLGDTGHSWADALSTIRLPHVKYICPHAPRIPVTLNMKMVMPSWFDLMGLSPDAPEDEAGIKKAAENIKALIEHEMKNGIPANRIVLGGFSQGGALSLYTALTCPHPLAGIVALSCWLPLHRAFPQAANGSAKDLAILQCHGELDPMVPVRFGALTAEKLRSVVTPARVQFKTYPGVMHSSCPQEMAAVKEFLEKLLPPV
LYPLA1 counter = counter-screen for PME1 inhibitors: inhibitors of human LYPLA1; O75608; recombinant LYPLA1, FP-Rh probe fluorescence polarization; inhibition, % at 5.9 µM; 0.16% of 320,000 active; AID 2174;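 active = inhibition above the mean of all tested compounds plus 3 SD, set per campaign, cut at about 14% in these data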;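 note: inhibitors block serine hydrolase probe labeling of LYPLA1 so polarization falls; 0% = enzyme with DMSO and 100% = wells lacking LYPLA1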
Target sequence (O75608 whole entry, looked up): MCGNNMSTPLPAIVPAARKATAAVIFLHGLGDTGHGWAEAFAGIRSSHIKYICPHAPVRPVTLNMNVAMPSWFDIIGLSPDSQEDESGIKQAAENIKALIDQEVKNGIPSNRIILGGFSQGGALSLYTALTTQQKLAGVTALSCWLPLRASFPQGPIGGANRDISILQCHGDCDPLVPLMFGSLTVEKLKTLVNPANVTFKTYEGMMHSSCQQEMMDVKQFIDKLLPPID
Fam108B inh = Fam108B inhibition, counter-screen for RBBP9 inhibitors; AID 1947; inhibition, % at 9.51 µM; recombinant Fam108B, FP-Rh probe fluorescence polarization; 0.33% of 300,000 active;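 active = inhibition above the screen mean inhibition plus 3 SD, computed separately per campaign, cut at about 18% in these data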;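 note: inhibitors lower polarization as less probe binds the enzyme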
Fam108b inh conf = Fam108b (mouse) hydrolase inhibition, confirmation assay; recombinant Fam108b, FP-Rh probe fluorescence polarization; shares compounds with Fam108B inh; inhibition, % at 9.51 µM; 44% of 930 active;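 active = inhibition above a limit from the primary screen, the mean over all compounds plus 3 SD, cut at about 19% in these data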;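 note: 0% = median of active Fam108b wells and 100% = catalytically dead S170A mutant; inhibitors free the probe so polarization falls as inhibition rises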
Fam108b inh = mouse ABHD17B inhibition. inhibition, % at 20 µM. recombinant Fam108b, gel-based ABPP, fluorophosphonate probe. shares compounds with Fam108B inh. 44% of 260 active; in the data active = inhibition above about 40%
* marks the source's active call; other numbers are inactive results; · = not tested or not shown. In the library only some 0.99% were active in any assay of this set; here they are far more common.

SMILES	RBBP9 inhibitor	PME-1 primary	LYPLA2 inh	LYPLA1 counter	Fam108B inh	Fam108b inh conf	others
Cn1c(C(C#N)C2=C(Cl)C(=O)N(c3ccccc3)C2=O)nc2ccccc21 (stereo not drawn)	2	14	14	3	25*	17
O=C(NNc1ccccc1[N+](=O)[O-])Nc1ccc(F)cc1F	·	-9	2	0	1	·
O=C(O)C1Nc2c(Cl)cc(Cl)cc2C2C=CCC12 (stereo not drawn)	·	-6	18	2	33*	24*
CN1c2ccccc2C(C)(C)C12C=Nc1c(ccc3ccccc13)O2 (stereo not drawn)	-5	5	-3	-5	31*	0
O=[N+]([O-])c1cccc(-c2cn3nc(-c4ccccc4)c(-c4ccccc4)nc3n2)c1	-16	-1	2	0	-1	·
O=C(N/N=C/c1ccc(-c2ccc(S(=O)(=O)Nc3ncccn3)cc2)o1)c1cc2ccccc2cc1O	-9	-3	-21	-9	24*	20*
COc1ccc([N+](=O)[O-])cc1NC(=O)C1C2C=CC(C2)C1C(=O)O (stereo not drawn)	·	-3	2	-1	19*	2
CCN(CC)S(=O)(=O)c1ccc(OC)c(NC(=O)CSc2ccccc2)c1	-4	21	4	-2	2	·
O=c1c(=Cc2cc([N+](=O)[O-])cc([N+](=O)[O-])c2O)sc2nc3ccccc3n12	·	·	·	·	·	·	Fam108b inh=20
CC(C)N=c1scc(-c2ccco2)n1/N=C/c1ccc(O)c(O)c1	-10	-7	-16	-12	2	·
CC(=O)c1sc(N/N=C\c2cccc(Br)c2)nc1C	-4	23	4	7	4	·
COc1cc(/C=N/n2c(-c3ccc4c(c3)NC(=O)CO4)csc2=Nc2cccc(C)c2)ccc1O	0	9	15	-1	21*	8
CC(C)Cn1c(SC(C)C(=O)NC2CC2)nnc1-c1ccccc1F (stereo not drawn)	·	1	1	0	·	·
O=C(Nc1cc(Sc2nc3ccccc3s2)cc([N+](=O)[O-])c1)c1ccccc1	-10	4	-2	-21	4	·
CSCCC(NC(=O)c1cccc(C)c1)C(=O)OCC(=O)NC(=O)c1cccn1C (stereo not drawn)	-5	5	2	0	0	·
Cc1ccc(NC(=O)CC2S/C(=N/N=C3/NC(=O)CS3)NC2=O)cc1 (stereo not drawn)	0	-11	-1	0	2	·
O=C1c2cccc(Cl)c2C(=O)N1c1ccccn1	·	-2	-2	1	2	·
CC(C)Nc1nnc(SCC(=O)Nc2ccc3c(c2)C(=O)c2ccccc2C3=O)s1	11	57*	22	-7	30*	12
Cc1ccc(NC(=O)COc2ccc(/C=N/NC(=O)CSCc3ccccc3)cc2)cc1	-7	-7	-3	-6	-10	·
O=[N+]([O-])c1ccc(NN=Cc2c[nH]c3ccccc23)c(S(=O)(=O)Nc2ccc(Cl)cc2)c1	·	·	·	·	·	·	Fam108b inh=90*
Oc1c(Br)cc(Br)cc1/C=N/NC(=S)N[C@H]1CC2C=CC1C2 (stereo partly drawn)	3	26	15	-1	18*	8
O=[N+]([O-])c1ccccc1N/N=C/c1cccc(O)c1O	12	3	1	4	8	·
O=S(=O)(O)c1cccc2c(N=Nc3ccc(O)c4ncccc34)cccc12	·	24	2	8	50*	45*	Fam108b inh=0
O=C(O)C1Nc2c(O)cccc2C2C=CCC12 (stereo not drawn)	2	14	-6	-17	66*	57*
Cc1[nH]c2ccccc2c1C=NNC(=O)c1cccc(S(=O)(=O)Nc2cccc(C(F)(F)F)c2)c1	·	·	·	·	·	·	Fam108b inh=95*
SMILES	RBBP9 inhibitor	PME-1 primary	LYPLA2 inh	LYPLA1 counter	Fam108B inh	Fam108b inh conf	others
Cc1cc(C)n(CC(O)COc2ccc(OCC(O)Cn3nc(C)cc3C)cc2)n1 (stereo not drawn)	-5	·	·	·	·	·
Cc1ccc(C)c2c(N)c3c(nc12)CCCCC3 (tested in a mixture with another compound)	3	5	5	5	8	·
COc1ccc(OC)c(-c2csc(NC(=O)CSc3ccc([N+](=O)[O-])cc3)n2)c1	-12	10	-29	-35	21*	14
COc1ccc(N2CCN(C(=O)CCS(=O)(=O)c3ccc(C)cc3)CC2)cc1	·	-1	4	0	1	·
O=C(Nc1ccc2[nH]c(=S)sc2c1)Nc1ccccc1F	-8	78*	-2	-6	26*	49*	Fam108b inh=90*
COc1ccc(/C=C2\SC(=S)N(CCCC(=O)Nc3cccc(C(=O)O)c3)C2=O)cc1OC	·	-3	5	-5	0	·
COc1ccc(/C=N/NC(=O)c2cccc([N+](=O)[O-])c2)cc1OS(=O)(=O)c1ccccc1	-8	2	-3	2	31*	26*
O=C(Cc1ccccc1)Nc1nnc(SCC(=O)NC2CCCC2)s1	0	-2	0	0	-3	·
O=[N+]([O-])c1ccc(NN=Cc2ccccc2O)cc1	·	·	·	·	·	·	Fam108b inh=90*
Cc1c(O)ccc(C(Cc2ccc3ccccc3n2)=NO)c1O	·	·	·	·	·	·	Fam108b inh=0
CC(C)(C)C(=O)N1CCN(c2ccnc3cc(Cl)ccc23)CC1	·	-2	-6	-3	-1	·
O=[N+]([O-])c1cc([N+](=O)[O-])c2c(=Nc3ccccc3)n(-c3ccccc3)n(O)c2c1	7	22	11	7	19*	27*
Cc1cc(C)c(S(=O)(=O)/N=C2\C=C(Nc3ccc(C(=O)O)cc3)C(=O)c3ccccc32)c(C)c1	·	15	11	-5	40*	59*	Fam108b inh=0
O=[N+]([O-])c1ccc(O)c(C=NNC(=S)Nc2ccc(Cl)cc2Cl)c1	·	·	·	·	·	·	Fam108b inh=0
O=C(CCNC(=O)Cn1ccc2ccccc2c1=O)NCCc1ccccc1Cl	0	2	-1	-4	8	·
CCn1c2ccccc2c2cc(NC(=O)c3ccc([N+](=O)[O-])cc3)ccc21	1	5	9	0	25*	-1
CCOC(=O)c1ccc(NC2=CC(=O)C(=O)c3ccccc32)cc1	-5	10	10	-1	19*	30*	Fam108b inh=25
COc1ccc(OCCOc2ccc(S(=O)(=O)N3CCCC3)cc2C(N)=O)cc1	·	7	14	1	·	·
CCOC(=O)c1ccc(Nc2cc(C)nc(-c3ccccc3)n2)cc1	·	-26	-35	-31	18*	-13
Nc1nonc1N/N=C/c1c(O)ccc2ccccc12	0	30*	-39	-29	24*	6
COc1cc2cc(C(=O)NN=Cc3ccccc3Cl)[nH]c2cc1OC	·	·	·	·	·	·	Fam108b inh=50*
O=[N+]([O-])c1ccc(O)c(Nc2ncnc3ccc(Br)cc23)c1	0	32*	8	9	20*	11

Screening data (PubChem)
